# Measurements published in ChEMBL document CHEMBL3739411, “Cytotoxic Illudane Sesquiterpenes from the Fungus Granulobasidium vellereum (Ellis and Cragin) Jülich” (J Nat Prod, 2015).
# What was measured:
# [1] = Drug level in phosphate buffer treated with (3S,7S)-Illudin M at pH 5.4 in presence of cysteine; format: physicochemical
# Procedure, shortened: (§1)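 Compound was incubated with L-cysteine in 50 mM buffer at pH 5.4 at room temperature. The reaction was followed for 3 h by UV absorbance at 318 nm and by LC-HRESIMS (C18, 10−90% aqueous MeCN gradient). Reaction half-life was taken from the time course.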
# [2] = Drug level in phosphate buffer treated with (3S,7R)-Illudin M at pH 5.4 in presence of cysteine; format: physicochemical; procedure, shortened: as §1
# [3] = Cytotoxicity against human HuH7 cells assessed as viable cells after 6 days by XTT assay; format: functional; conditions: Huh-7, 144 h
# Procedure, shortened: (§2)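 Cells seeded at 2 × 10⁴ cells/well in 96-well plates; test substances added next day in duplicate. CC50 is the concentration giving 50% viability relative to untreated control cells. Positive control included.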
# MT4 = assay: Cytotoxicity against human MT4 cells assessed as viable cells after 6 days by XTT assay; format: functional; conditions: MT4, 144 h; procedure, shortened: as §2
# [4] = Chemical reactivity of the compound in aqueous HCl assessed as reaction rate; format: physicochemical; conditions: buffer
# Procedure, shortened: (§3)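 Compound dissolved in 2 M HCl at room temperature; reaction followed spectrophotometrically at 318 nm and by LC-HRESIMS. First-order rate constant k (min⁻¹) and t1/2 (min) derived from the decay.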
# [5] = Half life of the compound in aqueous HCl; format: physicochemical; procedure, shortened: as §3
# [6] = Half life of the compound in phosphate buffer at pH 5.4 in presence of cysteine; format: ADME; conditions: phosphate buffer with cysteine
Structure (SMILES),CC50 [3] [nM],CC50 (MT4) [nM],K [4] [×10⁻³ /min],half-life [5] [min],further results
Cc1c(O)c2c(c(C)c1CCO)[C@@H](O)C(C)(C)[C@H]2SC[C@H](N)C(=O)O,,,,,Drug metabolism [1]: metabolite_detected
Cc1c(O)c2c(c(C)c1CCO)[C@H](O)C(C)(C)[C@H]2SC[C@H](N)C(=O)O,,,,,Drug metabolism [2]: metabolite_detected
CC1=C2C(=CC(C)(C)[C@@H]2O)C(=O)[C@@](C)(O)C12CC2,380,14,12,38,half-life [6]: 5.6 min
CC1=C2C(=CC(C)(C)[C@@H]2O)C(=O)[C@](C)(O)C12CC2 [ILLUDIN M],,,4.7,147,
CC1=C2C(=C[C@@](C)(CO)[C@@H]2O)C(=O)[C@@](C)(O)C12CC2,98,23,,,
CC1(C)C=C2C=C(CO)C3(CC3)[C@](C)(O)[C@H]2C1,240000,110000,,,
COc1nc(N)nc2c1ncn2[C@@H]1O[C@H](COP(=O)(N[C@H](C)C(=O)OCC(C)(C)C)Oc2ccc3ccccc3c2)[C@@H](O)[C@@]1(C)O (stereo partly drawn),3000,3000,,,
Cc1c(O)c2c(c(C)c1CCO)[C@H](O)C(C)(C)[C@@H]2SC[C@H](N)C(=O)O,,,,,Drug metabolism [2]: metabolite_detected
CC1=C2C(=CC(C)(C)[C@H]2O)C(=O)[C@@](C)(O)C12CC2,1300,120,4.1,170,half-life [6]: 27 min
CC1=CC2=C[C@@](C)(CO)C[C@@H]2[C@@](C)(O)C12CC2,> 400000,> 400000,,,
